The record followed here is PubChem BioAssay AID588559 (The Scripps Research Institute Molecular Screening Center, 2011).

The target in this assay is Protein-arginine deiminase type-4 (Homo sapiens) (UniProt Q9UM07). Kind of assay: recombinant human PAD4 activity inhibition – biochemical, BAEE substrate, colorimetric citrulline readout, late-stage follow-up (AID 588559). To be noted: colorimetric citrulline detection, at 100 µM, hits give high values. An outline of the steps:
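Incubation: 15 min enzyme–compound preincubation, then 15 min BAEE reaction, 37 °C; Test system: recombinant PAD4; Input: 0.2 µM PAD4 enzyme; Benchmarks: DMSO-treated PAD4 as uninhibited reference; Technique: 540 nm absorbance of citrulline after diacetyl monoxime/thiosemicarbazide color development; Reagent: BAEE substrate at 10 mM; Buffer or medium: Tris pH 7.6, Ca2+ and DTT.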

Each structure is given as a SMILES string. Active and inactive are the calls of the source.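 Rule for the calls: active = PAD4 enzyme activity blocked 50% or more; inactive = under 50% inhibition.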

Chain of Protein-arginine deiminase type-4 (Homo sapiens) (Q9UM07 whole entry, looked up): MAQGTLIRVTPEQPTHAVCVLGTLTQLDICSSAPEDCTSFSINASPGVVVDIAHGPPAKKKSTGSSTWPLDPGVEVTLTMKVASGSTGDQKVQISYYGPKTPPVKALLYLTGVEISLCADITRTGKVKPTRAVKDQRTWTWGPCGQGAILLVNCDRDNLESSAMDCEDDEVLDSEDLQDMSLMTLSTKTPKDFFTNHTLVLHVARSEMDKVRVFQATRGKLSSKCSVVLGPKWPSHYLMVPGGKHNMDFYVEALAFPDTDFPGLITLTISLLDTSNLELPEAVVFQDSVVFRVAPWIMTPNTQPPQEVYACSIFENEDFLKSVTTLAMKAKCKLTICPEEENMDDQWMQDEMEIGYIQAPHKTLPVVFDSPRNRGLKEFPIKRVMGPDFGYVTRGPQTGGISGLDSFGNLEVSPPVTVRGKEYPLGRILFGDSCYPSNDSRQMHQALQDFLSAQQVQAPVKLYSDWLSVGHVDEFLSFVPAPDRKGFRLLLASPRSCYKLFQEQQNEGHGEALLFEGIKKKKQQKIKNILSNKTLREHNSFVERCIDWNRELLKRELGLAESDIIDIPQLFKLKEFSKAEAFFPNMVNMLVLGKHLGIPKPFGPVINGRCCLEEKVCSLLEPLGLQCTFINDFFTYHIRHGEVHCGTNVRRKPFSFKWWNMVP

On to `CCOC(=O)c1nc(C(=O)OCC)c(C(=O)OCC)c(-c2ccc(OC)c(OC)c2OCc2ccccc2)c1C`, for which the inhibition was 2% (inactive).

Take `COC(=O)c1cc(-c2ccccc2)c(C(=O)OC)c(-c2ccc3ccccc3n2)n1`: the inhibition was -11% (inactive).

For `COC(=O)c1nnc(C(=O)OC)c(-c2ccc3c([N+](=O)[O-])c(OC)ccc3n2)n1`, the inhibition was -12% (inactive).

`NC1=CC(=O)c2ccc(-c3cccc(C(=O)O)n3)nc2C1=O`: the inhibition is 98%.

As for `O=C1C(Br)=CC(=O)c2ncccc21`, the inhibition is 97%.

On to `NC1=CC(=O)c2ccc(-c3ccccn3)nc2C1=O`, for which the inhibition was 88%.

Consider `COC1=C(Br)C(=O)c2ncccc2C1=O`, for which the inhibition is 90%.

For the compound `NC1=CC(=O)c2cccnc2C1=O`, the inhibition is 98%.

Consider `COC(=O)c1cccc(-c2ccc3c(n2)C(=O)C(N)=CC3=O)n1`, for which the inhibition was 91%.

As to `COC1=CC(=O)c2nc(C#N)ccc2C1=O`, the inhibition is 98%.

`COC(=O)c1nnc(C(=O)OC)c(-c2ccc3ccccc3n2)n1`: the inhibition was -21% (inactive).

Regarding `COC1=C(N)C(=O)c2ncccc2C1=O`, the inhibition is 99%.

On to `COc1ccc2nc(C#N)ccc2c1[N+](=O)[O-]`, for which the inhibition is -13% (inactive).

For `COC1=C(Br)C(=O)c2nc(-c3ccccn3)ccc2C1=O`, the inhibition was 98%.

Consider `COC(=O)c1nc(-c2ccc3c(n2)C(=O)C(Br)=CC3=O)c2[nH]c3ccccc3c2c1C`, for which the inhibition was 0% (inactive).

On to `NC1=C(N)C(=O)c2ccccc2C1=O`, for which the inhibition was 97%.

As to `COC(=O)c1nc(C(C)=O)c2[nH]c3ccccc3c2c1C`, the inhibition is 0% (inactive).

For `COc1ccc2ncccc2c1[N+](=O)[O-]`, the inhibition was -12% (inactive).

With `COC(=O)c1cccc(-c2ccc3ccc(Br)c(O)c3n2)n1`, the inhibition was 27% (inactive).

Take `COC(=O)c1nc(C(=O)OC)c(N)c(-c2ccccc2Br)c1C`: the inhibition was 9% (inactive).

Consider `O=C1C(O)=C(O)C(=O)c2ncccc21`, for which the inhibition is 98%.

Turning to `NC1=CC(=O)c2ccc(-c3cc(C(=O)O)ccc3N)nc2C1=O`, the inhibition was 97%.

`COC(=O)c1nc(C(=O)OC)c(NC(C)=O)c(-c2ccccc2Br)c1C`: the inhibition was 67%.

Take `COC(=O)c1nnc(C(=O)OC)c(-c2ccc3cc(OC)ccc3n2)n1`: the inhibition was -2% (inactive).

As for `COC(=O)c1cccc(-c2ccc3c(n2)C(=O)C(Br)=CC3=O)n1`, the inhibition was 90%.

Regarding `O=C(O)c1cccc(-c2ccc3ccc(Br)c(OCc4ccccc4)c3n2)n1`, the inhibition was -8% (inactive).

As to `COc1ccc2nc(C#N)ccc2c1`, the inhibition was -10% (inactive).

On to `COC1=C(I)C(=O)c2nc(C#N)ccc2C1=O`, for which the inhibition was 98%.

With `O=C1C=C(Br)C(=O)c2ncccc21`, the inhibition is 100%.
